ChEMBL document CHEMBL1126620, “Systematic substitution of an oxytocin antagonist with D-amino acids: unexpected high antagonistic potency of the D-Cys6-substituted analogue” (J Med Chem, 1993)

Each compound was assayed on Rattus norvegicus (assay: In vivo evaluation for the competitive antagonism of Antidiuretic action in the rat determined by the rat antidiuretic assay). Settings: Urine, read-out: pA2 (converted).
For `CC[C@H](C)[C@@H]1NC(=O)[C@@H](Cc2c[nH]c3ccccc23)NC(=O)CC2(CCCCC2)SSC[C@@H](C(=O)N2CCC[C@H]2C(=O)N[C@H](CCCN=C(N)N)C(=O)NCC(N)=O)NC(=O)[C@H](CC(N)=O)NC(=O)[C@H](CCC(N)=O)NC1=O`, the Kb was > 2.51 µM.
In the case of `CC[C@H](C)[C@@H]1NC(=O)[C@@H](Cc2c[nH]c3ccccc23)NC(=O)CC2(CCCCC2)SSC[C@@H](C(=O)N2CCC[C@H]2C(=O)N[C@@H](CCCN=C(N)N)C(=O)NCC(N)=O)NC(=O)[C@H](CC(N)=O)NC(=O)[C@H](CCC(N)=O)NC1=O`, the Kb was > 1.26 µM.
For `CC[C@H](C)[C@@H]1NC(=O)[C@@H](Cc2c[nH]c3ccccc23)NC(=O)CC2(CCCCC2)SSC[C@H](C(=O)N2CCC[C@H]2C(=O)N[C@@H](CCCN=C(N)N)C(=O)NCC(N)=O)NC(=O)[C@H](CC(N)=O)NC(=O)[C@H](CCC(N)=O)NC1=O`, the Kb was > 0.501 µM.

Organism: Rattus norvegicus
Assay: In vitro competitive antagonist effect of OT contractile action in the rat uterus determined by the rat oxytocic assay in presence of Mg2+
Type: functional
Settings: read-out: pA2 (converted)
Outline: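 Isolated rat uterus, oxytocin-induced contraction, bath containing magnesium salts; pA2 (negative log molar antagonist concentration halving agonist response) obtained by Schild method from at least four separate assays.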
With `CC[C@H](C)[C@@H]1NC(=O)[C@@H](Cc2c[nH]c3ccccc23)NC(=O)CC2(CCCCC2)SSC[C@@H](C(=O)N2CCC[C@H]2C(=O)N[C@@H](CCCNC(=N)N)C(=O)NCC(N)=O)NC(=O)[C@H](CC(N)=O)NC(=O)[C@@H]([C@H](C)O)NC1=O` the Kb was 11.2 µM.
`CC[C@H](C)[C@@H]1NC(=O)[C@@H](Cc2c[nH]c3ccccc23)NC(=O)CC2(CCCCC2)SSC[C@@H](C(=O)N2CCC[C@H]2C(=O)N[C@H](CCCN=C(N)N)C(=O)NCC(N)=O)NC(=O)[C@H](CC(N)=O)NC(=O)[C@H](CCC(N)=O)NC1=O` was tested, and the Kb was 0.0123 µM.
`CC[C@@H](C)[C@H]1NC(=O)[C@@H](Cc2c[nH]c3ccccc23)NC(=O)CC2(CCCCC2)SSC[C@@H](C(=O)N2CCC[C@H]2C(=O)N[C@@H](CCCN=C(N)N)C(=O)NCC(N)=O)NC(=O)[C@H](CC(N)=O)NC(=O)[C@H](CCC(N)=O)NC1=O` showed a Kb of 5.89 µM.
Compound `CC[C@H](C)[C@@H]1NC(=O)[C@@H](Cc2c[nH]c3ccccc23)NC(=O)CC2(CCCCC2)SSC[C@@H](C(=O)N2CCC[C@@H]2C(=O)N[C@@H](CCCN=C(N)N)C(=O)NCC(N)=O)NC(=O)[C@H](CC(N)=O)NC(=O)[C@H](CCC(N)=O)NC1=O` has a Kb of 0.0141 µM.
`CC[C@H](C)[C@@H]1NC(=O)[C@@H](Cc2c[nH]c3ccccc23)NC(=O)CC2(CCCCC2)SSC[C@@H](C(=O)N2CCC[C@H]2C(=O)N[C@@H](CCCN=C(N)N)C(=O)NCC(N)=O)NC(=O)[C@H](CC(N)=O)NC(=O)[C@@H](CCCNC(N)=O)NC1=O` was tested, and the Kb was 3.09 µM.
For `CC[C@H](C)[C@H]1NC(=O)[C@@H](Cc2c[nH]c3ccccc23)NC(=O)CC2(CCCCC2)SSC[C@@H](C(=O)N2CCC[C@H]2C(=O)N[C@@H](CCCN=C(N)N)C(=O)NCC(N)=O)NC(=O)[C@H](CC(N)=O)NC(=O)[C@H](CCC(N)=O)NC1=O`, the Kb was 7.76 µM.
Compound `CC[C@H](C)[C@@H]1NC(=O)[C@@H](Cc2c[nH]c3ccccc23)NC(=O)CC2(CCCCC2)SSC(C)(C)[C@H](C(=O)N2CCC[C@H]2C(=O)N[C@@H](CCCNC(=N)N)C(=O)NCC(N)=O)NC(=O)[C@H](CC(N)=O)NC(=O)[C@H](CCC(N)=O)NC1=O` has a Kb of 0.0105 µM.
In the case of `CC[C@H](C)[C@@H]1NC(=O)[C@@H](Cc2c[nH]c3ccccc23)NC(=O)CC2(CCCCC2)SSC[C@@H](C(=O)N2CCC[C@H]2C(=O)N[C@@H](CCCN=C(N)N)C(=O)NCC(N)=O)NC(=O)[C@H](CC(N)=O)NC(=O)[C@@H](CC(N)=O)NC1=O`, the Kb was 3.89 µM.
For `CC[C@H](C)[C@@H]1NC(=O)[C@@H](Cc2c[nH]c3ccccc23)NC(=O)CC2(CCCCC2)SSC[C@H](C(=O)N2CCC[C@H]2C(=O)N[C@@H](CCCN=C(N)N)C(=O)NCC(N)=O)NC(=O)[C@H](CC(N)=O)NC(=O)[C@H](CCC(N)=O)NC1=O`, the Kb was 0.00513 µM.
